According to ChEMBL document CHEMBL1128458, “Synthesis and anticonvulsant activity of enaminones. 3. Investigations on 4'-, 3'-, and 2'-substituted and polysubstituted anilino compounds, sodium channel binding studies, and toxicity evaluations” (J Med Chem, 1995):
Activity calls are given as the source filed them. The calls are words filed in the database; no cut-off is given here.

Columns and labels:
Mus musculus [1] = assay: Anticonvulsant activity; 3 indicates no activity at doses up to and including 300 mg/kg in mice.; format: functional
In short: (§1)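 Phase I screen in CF1 mice: compound suspended in 0.5% aqueous methylcellulose, given ip at 30, 100 and 300 mg/kg; MES, scMet and rotorod toxicity read at 30 min and 4 h. Class 1 = activity at 100 mg/kg or less; 2 = activity above 100 mg/kg; 3 = none up to 300 mg/kg.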

Mus musculus [2] = species on record: Mus musculus; assay: Effective dose for anticonvulsant activity determined in mice using MES test procedure. (Phase II); format: functional
Mus musculus [3] = assay: Effective dose for anticonvulsant activity determined in mice using subcutaneous Met test procedure. (Phase II); Potentiates; format: functional, organism-based
Rattus norvegicus [4] = species on record: Rattus norvegicus; assay: Effective dose for anticonvulsant activity determined in rats using MES test procedure. (Phase VIA); format: functional
In short: (§2)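 Phase VIA oral dosing in male Sprague–Dawley rats; MES and scMet ED50 and TD50 in mg/kg, each read at the time of peak effect; range in parentheses.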

Rattus norvegicus [5] = assay: Effective dose for anticonvulsant activity determined in rats using subcutaneous Met test procedure. (Phase VIA); No protection; format: functional, organism-based
Mus musculus [6] = assay: Anticonvulsant activity was determined in mice; 1 indicates 100 mg/kg or less; format: functional; in short: as §1
Rattus norvegicus [7] = assay: Anticonvulsant activity determined in rats at an oral dose of 50 mg/kg of phase VIA trials; active; format: functional
[8] = target: Sodium channel alpha subunits; brain (Types I, II, III) (Rattus norvegicus, UniProt P04775+P04774+P08104); assay: Inhibition of [3H]BTX-B binding to neurotoxin site 2 of sodium channel of rat cerebral cortex synaptoneurosomes; format: tissue-based
In short: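 Synaptoneurosomes from rat cerebral cortex were incubated with [3H]BTX-B (2.0 nM final) in HEPES, pH 7.4 at 25 °C, with 130 mM choline chloride, at 37 °C for 45 min. Reactions were stopped by rapid vacuum filtration onto glass fibre filters, and bound radioactivity was compared with control. IC50 was read from log concentration (10–800 µM) versus percent specific binding.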

Mus musculus [9] = assay: Anticonvulsant activity was determined; 2 indicates at doses greater than 100 mg/kg in mice; format: functional; in short: as §1
Mus musculus [10] = assay: Effective dose for anticonvulsant activity determined in mice using subcutaneous Met test procedure. (Phase II); No protection; format: functional, organism-based
Rattus norvegicus [11] = species on record: Rattus norvegicus; assay: Effective dose for anticonvulsant activity determined in rats using MES test procedure. (Phase VIA, parentheses value indicate 95% confidence limits); format: functional; in short: as §2
[12] = Toxic dose determined in rats using MES test procedure. (Phase VIA, parentheses value indicate 95% confidence limits); format: toxicity, organism-based; conditions: rat, in vivo; in short: as §2
Rattus norvegicus [13] = species on record: Rattus norvegicus; assay: Protective index measured as the […].; format: functional
Rattus norvegicus [14] = assay: Anticonvulsant activity was determined in rat; 1 indicates 100 mg/kg or less; format: functional
Rattus norvegicus [15] = assay: Anticonvulsant activity was determined; 3 indicates no activity at doses up to and including 300 mg/kg in rat; format: functional
Rattus norvegicus [16] = assay: Anticonvulsant activity was determined; 2 indicates at doses greater than 100 mg/kg in rat; format: functional
Mus musculus [17] = assay: Effective dose for anticonvulsant activity determined in mice using subcutaneous Met test procedure. (Phase II); format: functional; conditions: sc
Rattus norvegicus [18] = assay: Effective dose for anticonvulsant activity determined in rats using subcutaneous Met test procedure. (Phase VIA); format: functional; conditions: sc; in short: as §2
[19] = Toxic dose determined in mice using MES test procedure. (Phase II); format: toxicity; conditions: mouse, in vivo
[20] = Toxic dose determined in rats using MES test procedure. (Phase VIA); format: toxicity; conditions: rat, in vivo; in short: as §2
Rattus norvegicus [21] = assay: Change in kidney weight on day 2 in male rats after ip administration of 100 mg/kg; expressed as kidney weight (g/100 g of body weight); format: functional; conditions: route intraperitoneal
In short: (§3)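 Male Fischer 344 rats (200-245 g), four per group, housed singly in metabolism cages; day 0 control values taken, then a single ip dose of 100 mg/kg or vehicle (25% DMSO in corn oil). Pair-fed controls. Urine volume measured at 24 h intervals. At 48 h, under ether, blood drawn from the dorsal aorta; plasma assayed for ALT/GPT and BUN; kidney and liver weighed. Means ± SE.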

Rattus norvegicus [22] = assay: Change in liver weight determined in male rats on day 2 after ip administration of 100 mg/kg; expressed as liver weight (g/100 g of body weight); format: functional; conditions: route intraperitoneal; in short: as §3
Rattus norvegicus [23] = assay: Change in the blood urea nitrogen concentration on day 0 determined in male rats after ip administration of 100 mg/kg; Expressed as blood urea nitrogen concentration (mg %); format: functional; conditions: route intraperitoneal; in short: as §3
Rattus norvegicus [24] = assay: Change in the blood urea nitrogen concentration on day 2 determined in male rats after ip administration of 100 mg/kg; Expressed as blood urea nitrogen concentration (mg %); format: functional; conditions: route intraperitoneal; in short: as §3
Rattus norvegicus [25] = assay: ALT/GPT activity in male rats on day 2 after ip administration of 100 mg/kg.; format: functional; conditions: route intraperitoneal; in short: as §3
Rattus norvegicus [26] = assay: Urine volume collected for biochemical tests after an ip dose of 100 mg/kg at 0 day in male rats.; format: functional; conditions: route intraperitoneal; in short: as §3
Rattus norvegicus [27] = assay: Urine volume collected for biochemical tests after an ip dose of 100 mg/kg at day 1 in male rats.; format: functional; conditions: route intraperitoneal; in short: as §3
Rattus norvegicus [28] = assay: Urine volume collected for biochemical tests after an ip dose of 100 mg/kg at day 2 in male rats.; format: functional; conditions: route intraperitoneal; in short: as §3

COC(=O)[C@@H]1C(=O)C=C(Nc2ccccc2Br)C[C@H]1C
Anticonvulsant activity (Mus musculus [1]): 3

NC(=O)N1c2ccccc2C=Cc2ccccc21 [CARBAMAZEPINE]
ED50 (Mus musculus [2]): 8.8 mg/kg
ED50 (Mus musculus [3]): Convulsant
ED50 (Rattus norvegicus [4]): 8.5 mg/kg
ED50 (Rattus norvegicus [5]): inactive

COC(=O)[C@@H]1C(=O)C=C(Nc2ccc(Cl)cn2)C[C@H]1C
Anticonvulsant activity (Mus musculus [6]): 1
Anticonvulsant activity (Rattus norvegicus [7]): 1

CN1C(=O)CN=C(c2ccccc2)c2cc(Cl)ccc21 [DIAZEPAM]
IC50 [8]: 152 µM

COC(=O)[C@@H]1C(=O)C=C(Nc2ccc(Cl)c(Cl)c2)C[C@H]1C
Anticonvulsant activity (Mus musculus [6]): 1

CCOC(=O)[C@@H]1C(=O)C=C(Nc2ccc(Cl)c(Cl)c2Cl)C[C@H]1C
Anticonvulsant activity (Mus musculus [9]): 2

CCOC(=O)[C@@H]1C(=O)C=C(Nc2ccccc2N)C[C@H]1C
Anticonvulsant activity (Mus musculus [1]): 3

CCOC(=O)[C@@H]1C(=O)C=C(Nc2ccc(Cl)cc2Cl)C[C@H]1C
Anticonvulsant activity (Mus musculus [6]): 1

COC(=O)[C@@H]1C(=O)C=C(Nc2ccc(Cl)c(Cl)c2Cl)C[C@H]1C
Anticonvulsant activity (Mus musculus [1]): 3

CCOC(=O)[C@@H]1C(=O)C=C(Nc2ccccc2Cl)C[C@H]1C
Anticonvulsant activity (Mus musculus [1]): 3

Nc1nnc(-c2cccc(Cl)c2Cl)c(N)n1 [LAMOTRIGINE]
ED50 (Mus musculus [2]): 2.6 mg/kg
IC50 [8]: 114 µM

O=C1NC(=O)C(c2ccccc2)(c2ccccc2)N1
ED50 (Mus musculus [10]): inactive
ED50 (Rattus norvegicus [5]): inactive

CCOC(=O)[C@@H]1C(=O)C=C(Nc2ccc(Cl)cn2)C[C@H]1C
Anticonvulsant activity (Mus musculus [6]): 1
ED50 (Rattus norvegicus [11]): 12.1 mg/kg
TD50 [12]: > 344 mg/kg
PI (Rattus norvegicus [13]): 28.4
Anticonvulsant activity (Rattus norvegicus [14]): 1

COC(=O)[C@@H]1C(=O)C=C(Nc2ccc(Cl)cc2Cl)C[C@H]1C
Anticonvulsant activity (Mus musculus [6]): 1

COC(=O)[C@@H]1C(=O)C=C(Nc2ccccc2C)C[C@H]1C
Anticonvulsant activity (Mus musculus [1]): 3

CCc1ccccc1NC1=CC(=O)[C@@H](C(=O)OC)[C@H](C)C1
Anticonvulsant activity (Mus musculus [6]): 1

CCOC(=O)[C@@H]1C(=O)C=C(Nc2cc(Cl)ccc2Cl)C[C@H]1C
Anticonvulsant activity (Mus musculus [1]): 3

COC(=O)[C@@H]1C(=O)C=C(Nc2cc(Cl)c(Cl)cc2Cl)C[C@H]1C
Anticonvulsant activity (Mus musculus [6]): 1

CCOC(=O)[C@@H]1C(=O)C=C(Nc2cc(Cl)cc(Cl)c2)C[C@H]1C
Anticonvulsant activity (Mus musculus [1]): 3

CCOC(=O)[C@@H]1C(=O)C=C(Nc2cc(Cl)c(Cl)c(Cl)c2)C[C@H]1C
Anticonvulsant activity (Mus musculus [9]): 2

COC(=O)[C@@H]1C(=O)C=C(Nc2cc(OC)ccc2Cl)C[C@H]1C
Anticonvulsant activity (Mus musculus [9]): 2

COC(=O)[C@@H]1C(=O)C=C(Nc2ccccc2S(N)(=O)=O)C[C@H]1C
Anticonvulsant activity (Mus musculus [1]): 3

COC(=O)[C@@H]1C(=O)C=C(Nc2cc(Cl)cc(Cl)c2)C[C@H]1C
Anticonvulsant activity (Mus musculus [1]): 3

CCOC(=O)[C@@H]1C(=O)C=C(NNc2ccccc2)C[C@H]1C
Anticonvulsant activity (Mus musculus [1]): 3
Anticonvulsant activity (Rattus norvegicus [15]): 3

COC(=O)[C@@H]1C(=O)C=C(Nc2cc(C)ccc2OC)C[C@H]1C
Anticonvulsant activity (Mus musculus [9]): 2

COC(=O)[C@@H]1C(=O)C=C(Nc2ccccc2F)C[C@H]1C
Anticonvulsant activity (Mus musculus [9]): 2

CCOC(=O)[C@@H]1C(=O)C=C(Nc2ccc(OC)c(Cl)c2)C[C@H]1C
Anticonvulsant activity (Mus musculus [1]): 3

COC(=O)[C@@H]1C(=O)C=C(Nc2c(Cl)cccc2Cl)C[C@H]1C
Anticonvulsant activity (Mus musculus [1]): 3

CCOC(=O)[C@@H]1C(=O)C=C(Nc2cc(Cl)c(Cl)cc2Cl)C[C@H]1C
Anticonvulsant activity (Mus musculus [1]): 3

COC(=O)[C@@H]1C(=O)C=C(Nc2ccccc2O)C[C@H]1C
Anticonvulsant activity (Mus musculus [1]): 3

COC(=O)[C@@H]1C(=O)C=C(NNc2ccccc2)C[C@H]1C
Anticonvulsant activity (Mus musculus [9]): 2
Anticonvulsant activity (Rattus norvegicus [16]): 2

COC(=O)[C@@H]1C(=O)C=C(Nc2ccccc2C#N)C[C@H]1C
Anticonvulsant activity (Mus musculus [9]): 2

CCOC(=O)[C@@H]1C(=O)C=C(Nc2ccc(Cl)c(Cl)c2)C[C@H]1C
Anticonvulsant activity (Mus musculus [9]): 2

COC(=O)[C@@H]1C(=O)C=C(Nc2ccccc2C(F)(F)F)C[C@H]1C
Anticonvulsant activity (Mus musculus [9]): 2

CCC1(c2ccccc2)C(=O)NC(=O)NC1=O [PHENOBARBITAL]
IC50 [8]: 2.5 µM

COC(=O)[C@@H]1C(=O)C=C(Nc2ccccc2[N+](=O)[O-])C[C@H]1C
Anticonvulsant activity (Mus musculus [9]): 2

COC(=O)[C@@H]1C(=O)C=C(Nc2ccccc2Cl)C[C@H]1C
Anticonvulsant activity (Mus musculus [6]): 1

COC(=O)[C@@H]1C(=O)C=C(Nc2ccccc2OC)C[C@H]1C
Anticonvulsant activity (Mus musculus [1]): 3

COC(=O)[C@@H]1C(=O)C=C(NC2CCCCC2)C[C@H]1C
Anticonvulsant activity (Mus musculus [1]): 3
Anticonvulsant activity (Rattus norvegicus [15]): 3

COC(=O)[C@@H]1C(=O)C=C(Nc2ccc(OC)c(Cl)c2)C[C@H]1C
Anticonvulsant activity (Mus musculus [1]): 3

CCOC(=O)[C@@H]1C(=O)C=C(Nc2cc(C)ccc2OC)C[C@H]1C
Anticonvulsant activity (Mus musculus [6]): 1

CCOC(=O)[C@@H]1C(=O)C=C(Nc2c(Cl)cccc2Cl)C[C@H]1C
Anticonvulsant activity (Mus musculus [1]): 3

COC(=O)[C@@H]1C(=O)C=C(Nc2ccccc2I)C[C@H]1C
Anticonvulsant activity (Mus musculus [6]): 1

COC(=O)[C@@H]1C(=O)C=C(Nc2cc(Cl)ccc2Cl)C[C@H]1C
Anticonvulsant activity (Mus musculus [6]): 1

COC(=O)[C@@H]1C(=O)C=C(Nc2ccc(OC(F)(F)F)cc2)C[C@H]1C
ED50 (Mus musculus [2]): 22.4 mg/kg
ED50 (Mus musculus [17]): 114 mg/kg
ED50 (Rattus norvegicus [4]): 9.3 mg/kg
ED50 (Rattus norvegicus [18]): > 79 mg/kg
TD50 [19]: 122 mg/kg
TD50 [20]: > 158 mg/kg
IC50 [8]: 170 µM

CCOC(=O)[C@@H]1C(=O)C=C(NC2CCCCC2)C[C@H]1C
Anticonvulsant activity (Mus musculus [6]): 1
Anticonvulsant activity (Rattus norvegicus [14]): 1

COC(=O)[C@@H]1C(=O)C=C(Nc2ccc(Cl)cc2)C[C@H]1C
ED50 (Mus musculus [17]): > 254 mg/kg
Activity (Rattus norvegicus [21]): 0.35
Activity (Rattus norvegicus [22]): 4.16
Activity (Rattus norvegicus [23]): 14%
Activity (Rattus norvegicus [24]): 14%
ALT/GPT (Rattus norvegicus [25]): 25 U/L
ED50 (Rattus norvegicus [4]): 5.8 mg/kg
ED50 (Rattus norvegicus [18]): > 190 mg/kg
Urine volume (Rattus norvegicus [26]): 13.8 mL
Urine volume (Rattus norvegicus [27]): 9.6 mL
TD50 [19]: 255 mg/kg
TD50 [20]: > 380 mg/kg
IC50 [8]: 489 µM
Urine volume (Rattus norvegicus [28]): 10.2 mL
